Experimental data reported in ChEMBL document CHEMBL3525942, “Disposition and metabolism of [14C]SB-649868, an orexin 1 and 2 receptor antagonist, in humans” (Drug Metab Dispos, 2011).

Assays:
[1] = Drug level in human urine treated with [14C]SB-649868 at 30 mg, po single dose after 0 to 72 hrs by HPLC-MSn analysis; conditions: in vivo, 0-72 h
Homo sapiens [2] = experiment: Cmax in human plasma treated with [14C]SB-649868 at 30 mg, po single dose; type: ADME, organism-based; set-up: dosed compound name [14C]SB-649868; conditions: in vivo
In short: (§1)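 Eight healthy men given one oral 30 mg [14C] capsule. Plasma sampled 0.25–96 h. Parent measured in 50 µl plasma after acetonitrile precipitation with deuterated internal standard, by HPLC-MS/MS (positive-ion MRM). Calibration 5–5000 ng/ml, 1/x2 weighted. Noncompartmental analysis: t1/2 = ln2/λz, linear-up/log-down trapezoid AUC, CL/F = Dose/AUC0-inf.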

[3] = Terminal phase half life in human at 10 to 60 mg; type: ADME, organism-based; set-up: dosed compound name [14C]SB-649868; conditions: in vivo, read-out: Compound recovery (converted)
Plasma [4] = experiment: Drug level in human plasma assessed as radioactivity treated with [14C]SB-649868 at 30 mg, po single dose after 12 hrs by HPLC-MSn analysis; type: ADME, organism-based; set-up: dosed compound name [14C]SB-649868; conditions: in vivo
In short: (§2)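 Plasma taken 3, 12, 24 and 48 h after one oral 30 mg [14C] dose, extracted, and run on radio-HPLC: C8 column, 45 mM ammonium acetate pH 3.8 and acetonitrile gradient, 1 ml/min. Fractions collected into scintillant plates and counted 5 min. Extraction recovery measured; data corrected when recovery was <85%. Values are % of plasma radioactivity, BQL 1%; n=7 at 3 and 12 h.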

[5] = Elimination half life in rat; type: ADME, organism-based; set-up: dosed compound name [14C]SB-649868; conditions: in vivo, read-out: Compound recovery
Homo sapiens [6] = experiment: Apparent oral clearance in human plasma treated with [14C]SB-649868 at 30 mg, po single dose; type: ADME, organism-based; set-up: dosed compound name [14C]SB-649868; conditions: in vivo
In short: as §1

[7] = Elimination half life in dog; type: ADME, organism-based, Canis lupus familiaris; set-up: dosed compound name [14C]SB-649868; conditions: in vivo, read-out: Compound recovery
[8] = Drug level in human feces treated with [14C]SB-649868 at 30 mg, po single dose by HPLC-MSn analysis; conditions: in vivo
Plasma [9] = experiment: Drug level in human plasma assessed as radioactivity treated with [14C]SB-649868 at 30 mg, po single dose after 3 hrs by HPLC-MSn analysis; type: ADME, organism-based; set-up: dosed compound name [14C]SB-649868; conditions: in vivo
In short: as §2

Plasma [10] = experiment: Drug recovery in human plasma at 30, po single dose after 48 hrs by HPLC-MSn analysis; type: ADME, organism-based; set-up: dosed compound name [14C]SB-649868
In short: as §2

Plasma [11] = experiment: Drug recovery in human plasma at 30, po single dose after 3 hrs by HPLC-MSn analysis; type: ADME, organism-based; set-up: dosed compound name [14C]SB-649868
In short: as §2

Homo sapiens [12] = experiment: Tmax in human plasma treated with [14C]SB-649868 at 30 mg, po single dose; type: ADME, organism-based; set-up: dosed compound name [14C]SB-649868; conditions: in vivo
In short: as §1

Homo sapiens [13] = experiment: AUC (0 to t) in human plasma treated with [14C]SB-649868 at 30 mg, po single dose; type: ADME, organism-based; set-up: dosed compound name [14C]SB-649868; conditions: in vivo
In short: as §1

Homo sapiens [14] = experiment: Apparent half life in human plasma treated with [14C]SB-649868 at 30 mg, po single dose; type: ADME, organism-based; set-up: dosed compound name [14C]SB-649868; conditions: in vivo
In short: as §1

Homo sapiens [15] = experiment: AUC (0 to infinity) in human plasma treated with [14C]SB-649868 at 30 mg, po single dose; type: ADME, organism-based; set-up: dosed compound name [14C]SB-649868; conditions: in vivo
In short: as §1

Plasma [16] = experiment: Drug level in human plasma assessed as radioactivity treated with [14C]SB-649868 at 30 mg, po single dose after 48 hrs by HPLC-MSn analysis; type: ADME, organism-based; set-up: dosed compound name [14C]SB-649868; conditions: in vivo
In short: as §2

Plasma [17] = experiment: Drug level in human plasma assessed as radioactivity treated with [14C]SB-649868 at 30 mg, po single dose after 24 hrs by HPLC-MSn analysis; type: ADME, organism-based; set-up: dosed compound name [14C]SB-649868; conditions: in vivo
In short: as §2

| SMILES | Compound recovery [1] | Compound recovery (Homo sapiens [2]) | half-life [3] | Compound recovery (Plasma [4]) | half-life [5] | Compound recovery (Homo sapiens [6]) | half-life [7] | Compound recovery [8] | Compound recovery (Plasma [9]) | Compound recovery (Plasma [10]) | Compound recovery (Plasma [11]) | Compound recovery (Homo sapiens [12]) | Compound recovery (Homo sapiens [13]) | Compound recovery (Homo sapiens [14]) | Compound recovery (Homo sapiens [15]) | Compound recovery (Plasma [16]) | Compound recovery (Plasma [17]) |
| --- | --- | --- | --- | --- | --- | --- | --- | --- | --- | --- | --- | --- | --- | --- | --- | --- | --- |
| Cc1nc(C(=O)N2CCCC[C@H]2CNC(=O)c2cccc3occc23)c(-c2ccc(F)cc2)s1 [SB-649868] | Below quantification limit | 1.2 µg/mL | 2.2 h | 33.2% | < 1 h | 3610 mL/h | < 1 h | Below quantification limit | 67.7% | 34% | 97% | 4 h | 8.2 µg·h/mL | 4.8 h | 8.3 µg·h/mL | < 1 | 9.8% |
| Cc1nc(C(=O)N2CCCC[C@H]2CN)c(-c2ccc(F)cc2)s1 | 0.6% |  |  | 1% |  |  |  | 1.5% | 1.3% |  |  |  |  |  |  | 3% | 1.9% |
